# From PubChem BioAssay
# Most compounds without a hit are left out; they make up all but 1.5% or so of the library.
# EBI2 block: antagonists of human EBI2 receptor | P32249 | EBI2 beta-arrestin recruitment, luminescence, 7a,25-OHC stimulated | inhibition, % at 5 µM | hit rate 0.81% among 360,000; in the data active means inhibition above about 38%;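 further: enzyme fragment complementation signal reports receptor beta-arrestin coupling in cells; 0% = agonist plus DMSO wells and 100% = wells without agonist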
# Target sequence (P32249 whole entry, looked up, the tested form may be a part): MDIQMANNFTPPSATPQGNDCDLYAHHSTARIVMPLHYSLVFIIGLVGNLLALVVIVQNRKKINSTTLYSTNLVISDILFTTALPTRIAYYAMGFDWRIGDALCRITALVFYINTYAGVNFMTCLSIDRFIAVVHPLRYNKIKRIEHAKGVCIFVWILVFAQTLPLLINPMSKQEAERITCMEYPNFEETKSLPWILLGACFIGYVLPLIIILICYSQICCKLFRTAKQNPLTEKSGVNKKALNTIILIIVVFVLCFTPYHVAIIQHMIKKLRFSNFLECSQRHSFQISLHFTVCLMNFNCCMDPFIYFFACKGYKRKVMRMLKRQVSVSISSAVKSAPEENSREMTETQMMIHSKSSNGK
# CCR6 antagonist: blocks CCL20-driven beta-arrestin recruitment at human CCR6 | CHO-K1 CCR6 PathHunter beta-arrestin, luminescence, CCL20-stimulated | AID 493098 | P51684 | inhibition, % at 20 µM | hit rate 0.49% among 340,000;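 active means compounds whose inhibition of the agonist-driven luminescence signal at 20 µM reaches about 50%, limit read from the data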;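 further: cells stimulated with CCL20 at 14 nM final; plate controls were DMSO with CCL20 for no effect and DMSO without agonist for full effect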
# Target sequence (P51684 whole entry, looked up): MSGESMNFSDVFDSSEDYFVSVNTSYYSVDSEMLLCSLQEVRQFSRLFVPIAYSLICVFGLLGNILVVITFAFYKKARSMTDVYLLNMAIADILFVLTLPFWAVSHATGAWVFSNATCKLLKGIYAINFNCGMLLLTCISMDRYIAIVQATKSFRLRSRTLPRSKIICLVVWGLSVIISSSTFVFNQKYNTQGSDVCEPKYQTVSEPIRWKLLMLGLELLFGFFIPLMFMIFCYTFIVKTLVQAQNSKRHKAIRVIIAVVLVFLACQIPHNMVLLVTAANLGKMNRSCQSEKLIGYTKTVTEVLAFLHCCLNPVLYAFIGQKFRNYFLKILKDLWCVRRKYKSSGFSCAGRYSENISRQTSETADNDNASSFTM
# APJ agonist: activates the human apelin receptor APJ; CHO-K1 APJ PathHunter beta-arrestin, luminescence; 0% DMSO wells, 100% apelin; activation, % at 20 µM; hit rate 0.11% among 330,000; AID 2520;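 active means activation more than six SD over the plate average, tested at 20 µM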;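 further: 0% = DMSO alone and 100% = apelin-13 at 10 nM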
#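 Test system – PathHunter CHO-K1 APJ (AGTRL-1) beta-arrestin reporter cells · Input – 1000 cells/well · Compound – single test compound dose, 20 µM final, 1% DMSO · Times – compound stimulation 90 min at 25 °C, detection 60 min · Technique – beta-gal luminescence · Read-out basis – APJ–arrestin association signal · Control set – negative DMSO alone, positive Apelin-13 at 10 nM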
# APJ antag: blocks the human apelin receptor APJ; P35414; inhibition, % at 20 µM; AID 2521; CHO-K1 APJ beta-arrestin complementation, luminescence; hit rate 0.32% among 330,000;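 active means inhibition above about 40% at 20 µM, limit read from the data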;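 further: cells challenged with 10 nM apelin-13 agonist together with compound; plate controls were apelin-13 plus DMSO wells for no effect and DMSO wells lacking apelin-13 for full effect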
# CXCR6 block: blocks human CXCR6 beta-arrestin recruitment | O00574 | CHO-K1 PathHunter CXCR6 beta-arrestin, luminescence | inhibition, % at 20 µM | hit rate 0.36% among 360,000; in the data active means inhibition above about 34%, passing the limit was not always enough;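 further: antagonist mode with CXCL16 agonist at 10 nM final; 0% = 10 nM CXCL16 with DMSO and 100% = unstimulated wells without agonist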
# EBI2 antag conf: confirmation of human EBI2 receptor antagonists | EBI2 beta-arrestin luminescence, 7a,25-OHC antagonism | shares compounds with EBI2 block | hit rate 29% among 2,400 | AID 651997 | inhibition, % at 5 µM;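 active means inhibition of at least 50%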
# EBI2 agonist: EBI2 agonism counter-screen; EBI2-expressing cells, agonist mode, luminescence, 60 min; 0% vehicle, 100% 7α,25-dihydroxycholesterol control; shares compounds with EBI2 block; activation, % at 5 µM; 2,400 tested, under 10 active;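 active means activation of at least 50%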
# bGal counter: inhibits E. coli beta-galactosidase, counter-screen for EBI2 antagonists; hit rate 1% among 2,400; purified beta-galactosidase, luminescent Galacton Star, 15 min; shares compounds with EBI2 block; AID 652176; inhibition, % at 5 µM;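 active means replicate-average signal at least 3 plate SD below neutral wells, shown as high inhibition, flagging enzyme-inhibiting false positives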;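 further: 0% = DMSO wells with enzyme and 100% = wells lacking enzyme; higher means stronger loss of beta-gal luminescence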
# * = called active by the depositor; nt = no result given.
SMILES,EBI2 block,CCR6 antagonist,APJ agonist,APJ antag,CXCR6 block,EBI2 antag conf,EBI2 agonist,bGal counter
COc1ccc(C(=O)N2CCN(c3ccc(C)cc3C)CC2)cc1OC,78.2*,8.0,-3.1,-57.7,0.6,53.2*,0.8,8.9
Cc1cc(C)c2cc(C(=O)N3CCC(N4CCCCC4)CC3)[nH]c2c1,46.0*,15.2,-1.7,-15.1,7.4,25.2,0.1,6.5
Cc1occc1-c1nnc(SCC(=O)NCCc2ccccc2)n1C(C)c1ccccc1 (stereo unspecified),50.6*,11.9,1.9,-9.4,5.8,27.4,-1.5,-11.5
NC(=O)CSc1nnc(Cc2csc(Nc3ccc(F)cc3)n2)n1Cc1ccccc1,63.2*,5.4,-6.1,2.5,4.2,39.7,-0.5,6.6
COc1ccc(-c2ncncc2-c2ccc(OC)c(OC)c2)c(O)c1,1.6,-3.1,-1.5,8.9,0.9,nt,nt,nt
CCC[C@@H]1C=C(C(=O)OCC)[C@H](c2ccccc2)N1S(=O)(=O)c1ccc(C)cc1,9.2,nt,nt,nt,10.2,nt,nt,nt
C=CCc1cccc(CNc2nc3ccccc3n2CCN2CCOCC2)c1O,83.4*,13.9,-4.0,-24.4,24.7,84.4*,-0.5,7.3
Cn1c(=NC(=O)C2CCN(S(=O)(=O)c3cccs3)CC2)sc2ccccc21,56.7*,6.8,0.3,4.8,6.2,26.4,-0.7,-14.8
CCN(CC(=O)NCc1ccc(Cl)cc1)C(=O)/C=C/c1ccc(Cl)c([N+](=O)[O-])c1,21.1,16.9,4.4,-23.0,11.1,nt,nt,nt
Cc1cc(N=O)c(C)cc1O,6.9,nt,nt,nt,-0.5,nt,nt,nt
COc1ccc(CN2CCN(C(=O)c3cccs3)CC2)cc1,-18.1,0.0,0.2,-17.1,1.8,nt,nt,nt
Cc1ccccc1CN1C(=O)CN(S(C)(=O)=O)CC1(C)C(=O)NCc1ccccc1 (stereo unspecified),-6.1,nt,nt,nt,nt,nt,nt,nt
O=C(O)C1c2ccccc2Cc2ccccc21,-14.9,nt,nt,nt,-5.3,nt,nt,nt
COc1ccccc1NS(=O)(=O)c1cc(NC(=O)c2ccc3c(c2)OCCO3)ccc1C,-9.2,5.0,4.8,-5.6,-15.5,nt,nt,nt
COC(=O)c1ccc(CSc2nc3sc4c(c3c(=O)n2C)CCCC4)o1,-1.1,14.4,1.8,-11.4,4.1,nt,nt,nt
N#C/C(=C/c1ccc2c(c1)OCO2)C(=O)NCCc1c[nH]c2ccccc12,50.7*,13.3,-0.4,7.2,3.1,44.1,0.5,8.8
CC(C)C[C@@H](CN1CCC[C@H]1CN1C(=O)C(=O)NC[C@@H]1Cc1ccccc1)N1C[C@H](Cc2ccccc2)N(CC2CCCCC2)C(=O)C1=O,-1.3,nt,nt,nt,10.5,nt,nt,nt
CN1CCN(C(=O)/C=C/c2ccccc2)CC1,44.8*,-0.9,-0.2,12.3,4.1,9.6,-1.3,-6.4
COc1cc(Br)cc(/C=C/c2ccc3cccc(O)c3n2)c1OC,32.0,36.0,-7.7,27.0,20.9,nt,nt,nt
CCN1CCN(C(=O)/C=C/c2ccc(C(C)C)cc2)CC1,92.7*,8.3,-5.4,-8.4,-1.4,86.6*,0.3,2.6
CSc1ccc(C(=S)N2CCN(C(c3ccccc3)c3ccccc3)CC2)cc1,82.7*,-0.1,-4.5,8.6,15.1,39.2,0.8,7.6
COc1ccccc1N1CCN(C(=O)COc2ccc(C)cc2Br)CC1,50.3*,-19.6,-0.4,-7.9,5.2,16.3,-0.6,-11.2
CC1CCC/C(=C\c2ccc(O)cc2)C1=O (stereo unspecified),11.7,2.9,0.4,5.6,-9.0,nt,nt,nt
CC(C)C[C@H]1CN(CCCC[C@@H]2CNC(=O)C(=O)N2CC2CCCCC2)C(=O)C(=O)N1CC1CCCCC1,8.2,nt,nt,nt,-2.3,nt,nt,nt
COc1cccc(C(=O)N2CCN(C(=O)c3ccc(-c4ccccc4)cc3)CC2)c1OC,77.9*,4.3,-0.7,13.5,3.0,48.3,0.8,10.4
SMILES,EBI2 block,CCR6 antagonist,APJ agonist,APJ antag,CXCR6 block,EBI2 antag conf,EBI2 agonist,bGal counter
CCCCc1ccc(NC(=O)CSc2nc(=O)n(CCN(C)C)c3c2CCC3)cc1,3.2,12.7,-2.7,9.6,11.8,nt,nt,nt
COc1ccc2c(CN(Cc3ccccc3)Cc3ccccc3)cc(=O)oc2c1,51.7*,nt,nt,nt,6.5,20.6,-1.1,-13.1
COc1cccc(C(c2nnnn2C2CCCC2)N2CCN(C/C=C/c3ccccc3)CC2)c1OC (stereo unspecified),15.0,nt,nt,nt,13.9,nt,nt,nt
CC(C)c1ccc(/C=C/C(=O)N2CCCCCC2)cc1,35.7,11.5,-4.2,0.3,3.4,nt,nt,nt
COc1ccc(C(=O)Nc2ccc(O)c3c(=O)cc(-c4cccc(Cl)c4)oc23)cc1,44.0*,23.3,-6.1,23.7,6.3,20.9,0.2,6.1
COc1ccc2nccc(/C=C/c3ccnc4ccc(OC)cc34)c2c1,37.8*,7.6,-3.2,8.0,-4.5,-2.6,-0.3,-8.6
COc1ccc(Nc2oc(COc3ccc(OC)cc3)nc2C#N)cc1,52.0*,13.7,-0.1,-14.6,-6.1,19.6,-0.5,9.0
CCCOc1ccc(C2=CC(=O)C[C@H](c3ccc(OC)cc3)C2)cc1,67.4*,10.5,-5.6,7.0,7.9,35.3,-0.2,-12.6
Cn1c(=O)[nH]c(=O)c2c1nc(SCC(=O)O)n2Cc1ccccc1,-5.3,-0.1,-1.2,14.3,-10.0,nt,nt,nt
CSc1ccc(C(=S)N2CCN(C)CC2)cc1,-3.4,-7.5,1.6,13.0,3.2,nt,nt,nt
O=C(O)c1cc2c(s1)-c1ccccc1OC2,5.2,1.8,-1.3,-14.7,0.9,nt,nt,nt
CC(C)CCNC(=O)C1(C)CCN1Cc1ccc2ccccc2c1 (stereo unspecified),21.0,nt,nt,nt,-2.1,nt,nt,nt
OC[C@@H]1CN(Cc2ccc(Cl)cc2)C[C@H](n2cnc3c(NC4CCC4)ncnc32)O1,44.5*,nt,nt,nt,3.9,25.7,0.4,7.0
Cc1cn(CC(=O)NCc2nc3ccccc3[nH]2)c(=O)[nH]c1=O,-13.1,nt,nt,nt,-2.6,nt,nt,nt
O=C(c1ccc(Br)s1)N1CCN(C/C=C/c2ccccc2)CC1,42.8*,-1.6,-0.6,-21.8,4.9,15.7,-1.1,-5.3
Cc1ccc2[nH]c(O)c(N=Nc3ccccc3[N+](=O)[O-])c2c1,12.6,16.2,nt,nt,4.9,nt,nt,nt
Cc1cc(C(=O)N/N=C/c2cccc([N+](=O)[O-])c2O)n[nH]1,-10.7,24.2,-8.6,22.8,30.3,nt,nt,nt
CCCCN(CCCC)Cc1cc(=O)oc2cc(C)c(Cl)cc12,0.6,nt,nt,nt,-7.7,nt,nt,nt
Cc1ccccc1-c1ccc2c(c1)O[C@@H](CN(C)C(=O)Nc1ccc(C(F)(F)F)cc1)[C@H](C)CN([C@@H](C)CO)S2(=O)=O,18.0,nt,nt,nt,16.9,nt,nt,nt
